Screens: PubChem BioAssay, The Scripps Research Institute Molecular Screening Center
Sampled rows, rich in hits. Any-hit rate of the full collection: about 2.9%.
PAD4 FP inh: inhibitors of human PAD4 | 330,000 tested, 0.41% active | Q9UM07 | recombinant PAD4, RCA probe fluorescence polarization | inhibition, % at 6.36 µM | AID 485272;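 active = percent inhibition above a cutoff equal to the mean of all tested compounds plus 3 SD, cut at about 15% in these data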;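 also: 0% = PAD4 with RCA probe and DMSO and 100% = probe without PAD4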
HTRA1 inh: inhibitors of human serine peptidase HTRA1; Q92743; recombinant HTRA1, FP-rhodamine activity-based probe, fluorescence polarization; inhibition, % at 5.96 µM; 340,000 tested, 0.5% active; in the data active = inhibition above about 36%;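 also: 0% = enzyme with DMSO and 100% = wells lacking enzyme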
PRMT1 inh: blocks human protein arginine methyltransferase 1. inhibition, % at 2.79 µM. recombinant PRMT1, activity-based probe fluorescence polarization. 370,000 tested, 1.3% active;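 active = inhibition above about 21% made by adding two undisclosed values, limit read from the data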
Target sequence (Q99873 whole entry, looked up): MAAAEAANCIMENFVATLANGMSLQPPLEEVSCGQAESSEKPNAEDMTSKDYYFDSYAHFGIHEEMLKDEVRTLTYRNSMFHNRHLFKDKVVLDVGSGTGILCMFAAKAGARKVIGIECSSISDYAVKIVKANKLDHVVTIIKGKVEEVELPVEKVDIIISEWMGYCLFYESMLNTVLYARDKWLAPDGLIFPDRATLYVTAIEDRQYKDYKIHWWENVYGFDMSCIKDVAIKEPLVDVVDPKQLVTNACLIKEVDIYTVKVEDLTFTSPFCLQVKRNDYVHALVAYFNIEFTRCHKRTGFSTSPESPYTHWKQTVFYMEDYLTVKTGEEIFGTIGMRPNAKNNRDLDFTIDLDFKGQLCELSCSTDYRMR
TCR-CD3 inh: human TCR-CD3 binding inhibition; 360,000 tested, 0.37% active; inhibition, % at 9.4 µM; TAMRA-labeled TCR probe fluorescence, biochemical; in the data active = inhibition above about 19%;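 also: recombinant mutant TCR 2C K166C tagged with TAMRA read by polarization; 0% = receptor in buffer alone and 100% = receptor with positive control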
ABHD4 inh: ABHD4 (mouse) inhibition, primary FP screen; inhibition, % at 8.92 µM; 370,000 tested, 0.54% active; Q8VD66; purified mABHD4, FP-Rh probe fluorescence polarization; AID 720543;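 active = inhibition exceeding the mean over every tested compound plus 3 SD, cut at about 30% in these data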;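 also: 0% = plate median of compound wells and 100% = S159A mutant with DMSO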
Target sequence (Q8VD66 whole entry, looked up): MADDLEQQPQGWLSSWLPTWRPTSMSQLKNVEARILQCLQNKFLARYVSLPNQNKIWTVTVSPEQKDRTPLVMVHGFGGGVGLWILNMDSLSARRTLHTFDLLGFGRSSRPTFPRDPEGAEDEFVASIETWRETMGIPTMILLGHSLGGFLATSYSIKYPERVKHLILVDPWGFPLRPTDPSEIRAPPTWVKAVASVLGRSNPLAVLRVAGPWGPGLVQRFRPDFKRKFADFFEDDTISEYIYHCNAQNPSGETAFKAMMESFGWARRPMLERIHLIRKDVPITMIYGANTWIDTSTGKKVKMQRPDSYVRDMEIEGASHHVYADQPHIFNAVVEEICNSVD
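Assay system: mABHD4 protein; medium: HEPES pH 7.0, NaCl, Pluronic buffer; dosing: 8.92 µM, single dose; schedule: 45 min + 60 min at 25 °C; signal: FP readout, ex 525 nm / em 598 nm; read-out: normalized percent inhibition of probe labeling; repeats: single replicate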
SIAE primary: blocks human sialic acid acetylesterase | Q9HAT2 | 370,000 tested, 0.69% active | SIAE FP-Rh probe binding, fluorescence polarization | inhibition, % at 9.66 µM;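 active = inhibition above a cutoff: mean of compounds within the control limits plus 3 SD of those, cut at about 17% in these data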;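 also: 0% = plate median of compound wells and 100% = probe without SIAE protein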
Active calls of the source: *; / = no result given.

SMILES | PAD4 FP inh | HTRA1 inh | PRMT1 inh | TCR-CD3 inh | ABHD4 inh | SIAE primary
CCC[C@H]1[C@@H](OC(=O)NCc2ccco2)CC[C@@]23CCCN2C(=O)CCC[C@@H]13 | / | / | 4.2 | / | 2.0 | 4.6
COC(=O)[C@]12C[C@H](CC(=O)N3CCOCC3)C(=O)N(CCC3=CCCCC3)C1=C[C@H](C1CCCC1)O[C@@H]2C | / | / | -1.4 | / | -0.9 | 0.5
C=CCN(CC#CC(=C)C)Cc1ccc(OC)cc1OC | / | / | 0.2 | / | 2.0 | -5.2
Cc1ccc(NS(=O)(=O)c2ccc(NC(=O)CSc3ccc(Cl)cc3)cc2)c(C)c1 | 3.2 | -30.9 | -0.1 | 23.3* | -26.6 | -2.3
Cc1c(O)nc(SCC(=O)Nc2ccc3c4c(cccc24)CC3)n(-c2ccc(F)cc2)c1=O | 2.4 | 5.8 | 24.6* | 6.4 | 5.1 | -0.5
Oc1[nH]c2ccccc2c1N=Nc1nc2ccccc2s1 | -2.1 | 11.3 | -3.5 | -1.9 | -5.6 | -0.5
N#CC1=C(N)Oc2cc(N)ccc2C1c1ccc(F)cc1F (stereo not given) | -13.3 | 9.4 | 23.9* | -0.6 | 20.9 | 2.2
Cc1cc(Cl)c2ccc3ccccc3c2n1 | 3.6 | 1.2 | -0.5 | 2.6 | -2.9 | 4.3
COc1ccc(N=CC2=C(Nc3ccc(OC)cc3)c3c(C)nn(-c4ccccn4)c3CC2)cc1 | 80.7* | / | / | / | / | /
N#CC1=C(N)Oc2cc(N)ccc2C1c1ccc(F)cc1 (stereo not given) | -1.9 | 5.0 | 22.9* | -5.8 | 21.2 | -12.8
S=c1[nH]c(-c2ccccc2)cn1/N=C/c1ccc(Br)cc1 | -0.7 | -6.1 | 0.9 | -0.5 | -4.4 | -4.7
COc1ccc(-n2c(SCC(=O)c3ccc4ccccc4c3)nnc2-c2ccccc2)cc1 | / | / | -2.3 | / | 0.1 | -2.7
Cc1cccc(/N=C/c2c(O)[nH]c3ccccc23)n1 | -3.7 | -6.0 | 5.1 | -7.0 | 9.0 | 0.7
COc1ccc(OC)c2c1C(=O)C(Cl)=C(Cl)C2=O | -7.4 | -0.3 | 90.9* | -3.8 | 23.8 | 10.4
Nc1cc(Cl)nc(N/N=C/c2ccccc2[N+](=O)[O-])n1 | 0.2 | 2.8 | 2.8 | 2.3 | 1.8 | 18.1*
CCOC(=O)NNc1ccc2nonc2c1[N+](=O)[O-] | 51.5* | / | / | / | / | /
COc1ccc(CCNC(=O)/C=C/c2ccco2)cc1OC | 1.5 | 5.1 | 22.6* | 2.9 | -0.4 | -1.1
Cc1cc(NS(=O)(=O)c2ccc(Nc3nc(-c4ccc(C)c(C)c4)cs3)cc2)no1 | -1.6 | -45.5 | 6.1 | -2.1 | 21.7 | 11.7
CC(C)(C)NC(=O)C(c1cc2ccccc2o1)n1c(=O)c(-c2ccco2)nc2ccccc21 (stereo not given) | / | / | 23.3* | -7.6 | -5.7 | -10.9
Cc1nnc(C)c2c(C)n(-c3ccc(Cl)c(N)c3)c(C)c12 | 1.8 | 18.9 | -4.1 | 1.3 | 7.1 | 5.4
COc1ccc(OC)c(NC(=O)CCCc2ccccc2)c1 | 1.6 | -3.4 | 22.0* | 1.1 | 0.9 | -8.0
Cc1cc(/C([O-])=C(/C(=S)Nc2ccc(F)cc2)[n+]2ccccc2)c(C)n1-c1ccc(F)cc1 | -7.2 | 25.7 | 12.0 | 2.4 | 22.3 | 7.4
COc1ccc(S[C@]2(C(=O)N(C)C)CC(=O)N(c3ccc(C#N)cc3)[C@@H]2c2ccc(OC)cc2)cc1 | / | / | 4.1 | / | -5.6 | -3.4
COc1ccc(OC)c(NC(=O)COC(=O)/C=C/c2ccco2)c1 | 0.5 | 5.0 | 23.1* | -3.0 | 0.7 | -3.7
Cc1ccccc1OCCC(=O)OCC(=O)N(C)c1c(N)n(Cc2ccccc2)c(=O)[nH]c1=O | 1.9 | -6.1 | 0.0 | 2.9 | -3.9 | 0.7
SMILES | PAD4 FP inh | HTRA1 inh | PRMT1 inh | TCR-CD3 inh | ABHD4 inh | SIAE primary
COc1cc(Br)c(/C=C/c2ccc3cccc(O)c3n2)cc1OC | 0.2 | 9.7 | 0.2 | -0.2 | 9.2 | 7.9
COc1cc(NC(=O)CSc2nc(C)cc(=O)[nH]2)cc(OC)c1 | / | / | -1.0 | / | -0.3 | -1.6
CN(CCO)c1ccc(C=NNc2ccc([N+](=O)[O-])cc2S(=O)(=O)Nc2ccccc2C(=O)O)cc1 | -7.1 | / | 14.2 | 1.0 | 46.1* | 2.6
CSCc1cc(C(=O)NC2CC2)c(N)s1 | / | / | 22.5* | 10.9 | -4.0 | 0.9
Nc1c(C(=O)NCc2ccco2)c2nc3ccccc3nc2n1CCc1ccc(F)cc1 | 37.1* | -19.8 | 5.5 | 1.9 | -12.7 | -4.2
CC(=O)Nc1ccc(C=NNc2ccc([N+](=O)[O-])cc2S(=O)(=O)Nc2ccccc2C(=O)O)cc1 | -4.2 | -45.1 | 7.2 | 2.2 | -14.1 | -8.7
CN1CCN(c2ccc(-c3cc(NC=O)c4ncc(-c5ccc(F)c(Cl)c5)n4c3)cc2)CC1 | / | / | 2.5 | -10.3 | 7.9 | 18.2*
Cc1cc(NS(=O)(=O)c2ccc(NC(=O)/C=C/c3ccco3)cc2)nc(C)n1 | -0.9 | -1.6 | 24.2* | -1.6 | 0.0 | -2.7
O=C1CSC(=S)N1Nc1ccccc1 | / | -22.5 | 23.6* | -37.5 | -45.4 | -23.9
CCOC(=O)c1ccc(N2C(=O)CC(Sc3ncccn3)C2=O)cc1 (stereo not given) | -3.5 | -1.0 | 21.4* | -6.9 | -3.3 | 1.0
CN(CCOC(=O)c1cccs1)C1CN(Cc2cn(Cc3ccccc3Cl)nn2)S(=O)(=O)C1 (stereo not given) | / | / | 4.9 | / | -8.4 | 3.3
C[C@@H]1CCN(C2CC2)S(=O)(=O)c2ccc(N3CCC[C@@H]3CO)cc2O1 | / | / | -0.8 | / | 2.2 | 3.1
COc1cc(NC(=S)N2CCN(c3ccccn3)CC2)c(OC)cc1Cl | -3.6 | -10.0 | 22.0* | -4.3 | -2.7 | -0.1
COC1=CC(=O)CC(C)C12Oc1cc(OC)cc(OC)c1C2=O (stereo not given) | 2.0 | 2.7 | 1.9 | 8.5 | 14.9 | -1.2
COc1ccc(C(=O)CCN2CCCC(C)C2)cc1 (stereo not given) | 2.6 | -3.7 | 24.6* | 2.2 | -6.4 | 0.1
COc1ccc(COC(=O)C2CCN(C(=O)c3ccc(Cl)cc3)CC2)cc1F | 3.9 | -7.0 | -1.3 | 1.6 | -4.3 | -5.4
Cc1ccc(S(=O)(=O)c2ccc(C)cc2)cc1 | -4.8 | 0.2 | 0.9 | 2.1 | 1.4 | -10.9
CCOC(=O)C[n+]1c(C)sc2ccc(OC)cc21 | 18.5* | 0.4 | / | / | / | /
COc1cc(/C=C2/C(=O)N(c3ccccc3)N=C2C)ccc1OS(=O)(=O)c1ccccc1 | 36.3* | / | / | / | / | /
C#CCNC(=O)C[C@@H]1C[C@]2(C(=O)OCC)CCC3=C2N(CCC3)C1=O | / | / | -3.2 | / | 1.5 | 1.9
COc1cccc2sc(Nc3nc(-c4cc5ccccc5oc4=O)cs3)nc12 | 0.0 | -20.6 | -1.6 | 19.0* | 2.2 | -5.8
Nc1ccccc1Sc1nc2ccccc2[nH]1 | 5.6 | -7.0 | 52.0* | -13.7 | 2.5 | 18.2*
COc1ccccc1NS(=O)(=O)c1cc(N)ccc1N1CCCC1 | 1.3 | 9.7 | 7.3 | 5.0 | 27.6 | 14.2
